The values below come from ChEMBL document CHEMBL5113498, “A fragment-based drug discovery strategy applied to the identification of NDM-1 β-lactamase inhibitors” (Eur J Med Chem, 2022).

Assay [1] concerns Bacteria. The experiment in a line: Inhibition of […] (unknown origin) using imipenem as substrate at 50 uM by spectrophotometric assay relative to control. In outline:
(§1)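 Reporter-substrate spectrophotometric assay in 50 mM HEPES pH 7.5. Imipenem 150 μM (final) hydrolysis followed as absorbance change at 300 nm, with and without 50 μM compound. Compounds dissolved in DMSO (100 mM stock) and diluted in reaction buffer. % inhibition = 100 − 100×(vi/v0). 5 mM EDTA served as inhibition control.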

The subject of assay [2] is Klebsiella pneumoniae. The experiment in a line: Synergistic antibacterial activity against Klebsiella pneumoniae SI-518 assessed as meropenem MIC at 32 ug/ml after 24 hrs by two-fold serial dilution method. Format: functional. To be noted: dose 32 µg/ml. In outline:
(§2)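 Meropenem MICs against NDM-1-producing clinical isolates, with or without inhibitor fixed at 32 μg/mL, by two-fold serial dilution in Mueller-Hinton broth. Inoculum 5×10^4 CFU/well, CLSI method. Inhibitor added before the antibiotic. Plates incubated 24 h at 35 °C and read visually. Done in triplicate.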

Assay [3] relates to Bacteria. The experiment in a line: Inhibition of IMP-1 (unknown origin) using imipenem as substrate at 50 uM by spectrophotometric assay relative to control. The procedure, abridged:
as §1

The nature of assay [4]: Inhibition of […] (unknown origin) using imipenem as substrate by spectrophotometric assay relative to control. Details: species or system Bacteria. In outline: (§3)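 Ki from a competitive model. Initial rates of hydrolysis of 150 μM imipenem (reporter substrate) measured spectrophotometrically in 50 mM HEPES pH 7.5 at varying inhibitor concentrations. v0/vi plotted against [I], and Ki = KM/[(KM+[S])·slope]. Assays run in triplicate.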

In assay [5] the test system is Escherichia coli. The experiment in a line: Synergistic antibacterial activity against Escherichia coli SI-004M assessed as meropenem MIC at 32 ug/ml after 24 hrs by two-fold serial dilution method. The format is functional. To be noted: dose 32 µg/ml. In outline:
as §2

The test system of assay [6] is Bacteria. Kind of assay: Inhibition of VIM-2 (unknown origin) using imipenem as substrate at 50 uM by spectrophotometric assay relative to control. The procedure, abridged: as §1
Assay [7] in a line: Inhibition of IMP-1 (unknown origin) using imipenem as substrate by spectrophotometric assay relative to control. Details: species or system Bacteria. The procedure, abridged:
as §3

In assay [8] the test system is Klebsiella pneumoniae. The experiment in a line: Synergistic antibacterial activity against Klebsiella pneumoniae SI-518 assessed as fold reduction in meropenem MIC at 32 ug/ml after 24 hrs by two-fold serial dilution method. The format is functional. To be noted: dose 32 µg/ml. In outline:
as §2

Assay [9] deals with Escherichia coli. The experiment in a line: Synergistic antibacterial activity against Escherichia coli SI-004M assessed as fold reduction in meropenem MIC at 32 ug/ml after 24 hrs by two-fold serial dilution method. Format: functional. As to conditions: dose 32 µg/ml. The procedure, abridged:
as §2

For assay [10], the system named is Klebsiella pneumoniae. The experiment in a line: Antibacterial activity against Klebsiella pneumoniae SI-518 assessed as reduction in microbial growth after 24 hrs by two-fold serial dilution method. The format is functional. In outline: (§4)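 NDM-1-producing clinical isolate; meropenem MIC measured without inhibitor and with a fixed 32 μg/mL inhibitor (in each well and in the diluent) over two-fold serial dilutions. Mueller-Hinton broth, 5×10^4 CFU/well inoculum, per CLSI. Incubated 35 °C for 24 h and read visually. Triplicate. Compounds from a DMSO stock diluted in medium.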

Assay [11] has as its system Escherichia coli. Kind of assay: Antibacterial activity against Escherichia coli SI-004M assessed as reduction in microbial growth after 24 hrs by two-fold serial dilution method. The format is functional. In outline:
as §4

pKi: −log10 of the molar value.

The term inhibition denotes how much of the control response was suppressed. Read a high inhibition as strong suppression. For `O=C(/C=C/c1ccc(N2CCOCC2)cc1)c1ccccc1O`, the inhibition in the assay with Bacteria [1] was determined as 24%.

Compound `CCCCOc1ccc(/C=C2\Oc3cc(O)cc(O)c3C2=O)c(O)c1` showed an inhibition in the assay with Bacteria [1] of 46%.

For the compound `O=C(/C=C/c1ccc2c(c1)OCO2)c1ccccc1O`, the inhibition with Bacteria [1] was < 20%.

As for `O=C(/C=C/c1ccc(N2CCCCC2)cc1)c1ccccc1O`, in the assay on Bacteria [1], the inhibition was 35%.

The term MIC denotes the smallest concentration in the dilution series that meets the test's criterion for growth inhibition. What is called pKi is −log10 of the Ki, conventionally taken in molar units. For the compound `Oc1cccc2ccc(CCc3ccc4c(c3)OCO4)nc12`, the MIC with Klebsiella pneumoniae [2] and in the assay with Escherichia coli [5] was 64 µg/mL each time. Moreover, the results for the inhibition in the assay with Bacteria [3], with Bacteria [1] and in the assay on Bacteria [6] were 71%, 90% and 38%, respectively. Further, in [4], the pKi is 5.96.

In the case of `O=C1/C(=C/c2ccc(N3CCCCC3)cc2)Oc2cc(O)cc(O)c21`, the inhibition with Bacteria [3] was < 20%; in the assay on Bacteria [1], 74%; in the assay with Bacteria [6], < 20%. Also, the pKi in assay [4] was 5.32.

For `Oc1cccc2ccc(/C=C/c3ccc4c(c3)OCO4)nc12`, the inhibition in the assay with Bacteria [3] was found to be 79%; in the assay on Bacteria [1], 93%; in the assay on Bacteria [6] it was 26%.

In the case of `O=C1/C(=C/c2ccc(O)c(O)c2)Cc2cc(O)cc(O)c21`, the inhibition with Bacteria [3] was 23%; in the assay on Bacteria [1], 77%; in the assay on Bacteria [6] it was < 20%. This compound had a pKi in assay [4] of 5.39.

For the compound `Oc1cccc2ccc(/C=C/c3ccccc3)nc12`, the results for the MIC in the assay with Klebsiella pneumoniae [2] and in the assay with Escherichia coli [5] were 0.25 µg/mL and 1 µg/mL, respectively. Moreover, the results for the inhibition in the assay with Bacteria [3], in the assay with Bacteria [1] and in the assay on Bacteria [6] were 84%, 95% and 37%, respectively. Moreover, the pKi is 5.66 in [4] and 5.33 in [7]. Also, the “fold change (FC)” value with Klebsiella pneumoniae [8] was 256; with Escherichia coli [9], 64.

Consider `C[C@@H](O)[C@H]1C(=O)N2C(C(=O)O)=C(S[C@@H]3CN[C@H](C(=O)N(C)C)C3)[C@H](C)[C@H]12` [MEROPENEM], for which the MIC in the assay with Klebsiella pneumoniae [10] and in the assay with Escherichia coli [11] was 64 µg/mL in each case.

As to `Oc1cccc2ccc(CCc3ccccc3)nc12`, the inhibition came to 76% with Bacteria [3], 85% in the assay on Bacteria [1] and 28% with Bacteria [6].
